Screens (PubChem)
ZTA DNA inh: blocks Epstein-Barr virus ZTA, an EBNA-1 counter-screen; P03206; ZTA-DNA binding, fluorescence polarization; inhibition, % at 11 µM; 320,000 compounds, 0.15% hits; AID 2234; in the data active = inhibition above about 33%
Target sequence (P03206 whole entry, looked up): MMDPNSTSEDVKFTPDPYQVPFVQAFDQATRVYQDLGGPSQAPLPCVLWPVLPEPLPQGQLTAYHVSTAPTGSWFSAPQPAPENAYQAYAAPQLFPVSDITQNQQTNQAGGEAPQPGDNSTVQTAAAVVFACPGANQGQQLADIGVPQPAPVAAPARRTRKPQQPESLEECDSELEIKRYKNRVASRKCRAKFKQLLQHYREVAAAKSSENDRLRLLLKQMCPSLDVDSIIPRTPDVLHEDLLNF
HCV NS3 hel inh: inhibitors of Hepatitis C virus NS3 helicase; NS3 helicase DNA unwinding, Cy5 molecular beacon fluorescence; inhibition, % at 10.9 µM; 290,000 compounds, 0.56% hits; AID 1800;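 active = inhibition above the mean of all tested compounds plus 3 SD, set per campaign, cut at about 35% in these data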;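 note: 0% = DMSO wells and 100% = thioflavine S control wells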
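assay system = NS3 helicase fragment of HCV | buffer or medium = MOPS pH 6.5, MgCl2, DTT, Tween20, BSA | timing = 60 min unwinding reaction at 25 °C after ATP addition | signal = Cy5 beacon fluorescence read at start and 1 h | read-out basis = % inhibition of unwinding | control set = low DMSO, high thioflavine S at 110 µM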
core dimer inh: blocks dimerization of HCV core protein; TR-FRET GST/Flag-core106 dimerization, 1536-well; inhibition, % at 5 µM; 300,000 compounds, 0.33% hits; AID 1899;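 active = inhibition above the mean of all tested compounds plus 3 SD, set per screening campaign, cut at about 45% in these data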
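System – GST-tagged and Flag-tagged HCV core protein residues 1-106 · Repeats – one well for each compound · Technique – TR-FRET 671 and 617 nm emission · Doses – one concentration, 5 µM, in 0.5% DMSO · Times – 4 h, 22.5 °C incubation · Also added – Eu donor and XL665 acceptor anti-tag antibodies · Measure – percent inhibition of core106 dimerization signal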
EBNA-1 inh: blocks EBNA-1 binding to DNA; inhibition, % at 14.8 µM; EBNA-1 DNA binding, fluorescence polarization; 300,000 compounds, 0.34% hits; in the data active = inhibition above about 28%
Zta DNA confirm: EBV ZTA DNA binding inhibition, confirmation; shares compounds with ZTA DNA inh; Zta-ZRE DNA binding, fluorescence polarization; inhibition, % at 11.1 µM; 320 compounds, 30% hits; AID 2361;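 active = mean inhibition across triplicate runs above the hit threshold derived for the original primary screen, cut at about 33% in these data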;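 note: 0% = Zta with DMSO and 100% = wells lacking Zta protein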
EBNA-1 counter: blocks EBNA-1 DNA binding in ZTA counter-screen. fluorescence polarization. shares compounds with ZTA DNA inh. 320 tested, under 10 active. inhibition, % at 14.8 µM. AID 2362; call rule not given here
The depositor's hits bear a star; . = no result given; + = active, no number. In the library only some 1.2% were active in any assay of this set; here they are far more common.

SMILES	ZTA DNA inh	HCV NS3 hel inh	core dimer inh	EBNA-1 inh	Zta DNA confirm	EBNA-1 counter
O=C1c2ccc(-c3ccc(F)cc3OCc3ccccc3)cc2S(=O)(=O)c2cccc(C(=O)N3CCCC3)c21	-2	.	.	.	.	.
COc1ccc(CCNC(=S)N2CCN(S(=O)(=O)c3cccc(F)c3)CC2)cc1	-9	.	-5	6	.	.
Cc1ccccc1OCCNC(=O)/C=C/c1ccccc1	129*	7	-1	-4	-12	-4
CCCCNC(=O)CN1C(=O)COc2ccc(S(=O)(=O)N3CCCCCC3)cc21	0	-3	-6	-14	.	.
CCNc1ccc2noc3c2c1C(=O)c1ccccc1-3	63*	21	-125	-3	19	9
C/C(=N\NC(=O)c1c(Cl)cnn1C)c1cccc(NC(=O)c2ccc(C)cc2)c1	6	-3	6	4	.	.
CCOc1cc(/C=C2/C(=O)ON=C2C)ccc1OCc1ccc(F)cc1	35*	6	1	-4	4	0
CCOC(=O)C1CC(c2ccccc2)=NNC1=O (stereo not drawn)	-12	3	0	0	.	.
COC(=O)c1ccc(NC(=O)c2ccc(NC(=O)c3ccco3)cc2)cc1	39*	-18	6	7	49*	23
Cc1csc(NC(=O)c2cc(-c3ccncc3)nc3ccccc23)n1	-9	10	17	-1	.	.
Fc1ccc(/C=N/NC2=Nc3cccc4cccc2c34)cc1	179*	-25	-29	0	-3	4
CC(C)(C(=O)Nc1nccs1)c1ccccc1	40*	-3	1	2	2	-1
O=C1CCCC(c2ccccc2)N1 (stereo not drawn)	-17	-5	-8	1	.	.
CCOC(=O)Nc1ccccc1C(=O)Nc1cc(C)cc(C)c1	-13	6	-6	-4	.	.
CC1=[N+](C)c2ccc3ccccc3c2C1(C)C	+	-20	-11	1	69*	18
CCN1C(=O)[C@@H]2[C@H](C1=O)[C@@H]1C(=O)Nc3ccccc3C(=O)N1[C@@H]2c1ccc(OC)cc1	15	.	-10	4	.	.
COc1ccc(Br)cc1CNc1ccc(O)cc1	40*	9	-11	-1	-5	0
COc1ccc(Br)cc1CNc1ccc2[nH]c(=O)[nH]c2c1	-1	2	-29	-14	.	.
N#Cc1ccc(-c2cn3c(n2)SCC3)cc1	.	0	.	.	.	.
COc1ccc(CCn2c(-c3ccc(Cl)cc3)n[nH]c2=S)cc1OC	-6	-3	1	0	.	.
Cc1ccc2c(C)c(C(=O)Nc3ccc(S(N)(=O)=O)cc3)oc2c1C	9	-14	26	8	.	.
CCn1c(CSc2n[nH]c(N)n2)nc2cc(C(=O)O)ccc21	34*	6	-3	16	39*	19
Cn1nc(-c2ccc(Cl)cc2)nc2c(=O)n(C)c(=O)nc1-2	49*	8	68*	-21	82*	-4
COc1cc(/C=C2\S/C(=N/S(=O)(=O)Cc3ccccc3)NC2=O)c([N+](=O)[O-])cc1OC	39*	24	-4	13	8	11
Cc1scc(C(=O)N/N=C/c2ccco2)c1C	-11	1	-2	5	.	.
SMILES	ZTA DNA inh	HCV NS3 hel inh	core dimer inh	EBNA-1 inh	Zta DNA confirm	EBNA-1 counter
COc1cc(/C=N/NC(=O)c2cc(-c3ccco3)nc3ccccc23)cc(OC)c1O	3	5	41	-11	.	.
COc1ccc(Sc2nc3ccccc3n3c(C(F)(F)F)nnc23)cc1	47*	0	-1	7	-4	-3
C#CCOCCOCCOCCNc1nc(N2CCN(C(=O)CCCCCCCCCCNC(=O)[C@H](CCCCN)n3cc(C[C@@H](C)CC)nn3)CC2)nc(N2CCN(C(=O)CCCCCCCCCCNC(=O)[C@@H]([C@H](C)O)n3cc(C)nn3)CC2)n1	50*	.	0	-1	33	-8
CC1CCc2c(C(=O)Nc3cccc(-c4nn[nH]n4)c3)csc2C1 (stereo not drawn)	-10	-11	5	1	.	.
COc1ccc(C(=O)Nc2ccc(C(=O)Nc3cccnc3)cc2)cc1	52*	2	-5	11	23	7
Cc1ccn(CC(C)C(=O)O)n1 (stereo not drawn)	166*	-1	0	-12	4	0
COc1cc(C)c2c(c1C=O)Oc1c(c(C)c(O)c3c1C(O)OC3=O)OC2=O (stereo not drawn)	67*	30	3	-5	63*	11
